≈ marks a conversion by molar mass, not a printed value. One block for each compound: values may come before it.
Experiments:
Assay type in all cases: functional
Enterococcus [1] = test: In vitro minimum inhibitory concentration against Enterococcus species; Range is 2-4 ug/mL
Streptococcus [2] = test: In vitro minimum inhibitory concentration against Streptococcus species
Staphylococcus [3] = test: In vitro minimum inhibitory concentration against Staphylococcus species; Range is 0.5-2 ug/mL
Enterococcus faecalis = test: Effective dose of compound against Enterococcus faecalis (GC 6189) in mice
Outline: (§1)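 Murine protection models against S. aureus Smith (GC 4543) and E. faecalis (GC 6189). Compounds dosed in D5W (5% dextrose in water); vancomycin dosed in saline. Five dosages, five mice per dosage level. ED50 in mg/kg reported as the pooled mean from at least three separate tests.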

Staphylococcus [4] = test: In vitro minimum inhibitory concentration against Staphylococcus species
Enterococcus [5] = test: In vitro minimum inhibitory concentration against Enterococcus species; Range is 0.5-2 ug/mL
Staphylococcus aureus = test: Effective dose of compound against […] Smith (GC 4543) in mice; outline: as §1
Streptococcus [6] = test: In vitro minimum inhibitory concentration against Streptococcus species; Range is 0.12-0.25 ug/mL
Enterococcus [7] = test: In vitro minimum inhibitory concentration against Enterococcus species (in vitro); Range is 1-2 ug/mL
Staphylococcus [8] = test: In vitro minimum inhibitory concentration against Staphylococcus species; Range is 0.5-1 ug/mL
Streptococcus [9] = test: In vitro minimum inhibitory concentration against Streptococcus species; Range is 0.06-0.12 ug/mL
Staphylococcus [10] = test: In vitro minimum inhibitory concentration against Staphylococcus species; Range is 1-2 ug/mL
Enterococcus [11] = test: In vitro minimum inhibitory concentration against Enterococcus species; Range is 0.5-4 ug/mL
Enterococcus [12] = test: In vitro minimum inhibitory concentration against Enterococcus species; Range is 0.5-1 ug/mL
Staphylococcus [13] = test: In vitro minimum inhibitory concentration against Staphylococcus species; Range is 0.25-1 ug/mL
Enterococcus [14] = test: In vitro minimum inhibitory concentration against Enterococcus species; Range is 1-2 ug/mL
Streptococcus [15] = test: In vitro minimum inhibitory concentration against Streptococcus species; Range is 0.06-0.25 ug/mL
Enterococcus [16] = test: In vitro minimum inhibitory concentration against Enterococcus species
Enterococcus [17] = test: In vitro minimum inhibitory concentration against Enterococcus species; Range is 4-8 ug/mL
Staphylococcus [18] = test: In vitro minimum inhibitory concentration against Staphylococcus species; Range is 1-4 ug/mL
Enterococcus [19] = test: In vitro minimum inhibitory concentration against Enterococcus species; Range is 0.12-0.25 ug/mL
Staphylococcus [20] = test: In vitro minimum inhibitory concentration against Staphylococcus species; Range is 0.06-0.12 ug/mL
Streptococcus [21] = test: In vitro minimum inhibitory concentration against Streptococcus species; Range is 0.12-1 ug/mL
Enterococcus [22] = test: In vitro minimum inhibitory concentration against Enterococcus species; Range is 0.5-128 ug/mL
Streptococcus [23] = test: In vitro minimum inhibitory concentration against Streptococcus species; Range is 0.12-0.5 ug/mL

MIC (Enterococcus [1]): 4 µg/mL (≈ 2.91 µM) | MIC (Streptococcus [2]): ≤ 0.12 µg/mL | MIC (Staphylococcus [3]): 2 µg/mL (≈ 1.45 µM)
Compound: NC1=NC[C@@H]([C@H](O)[C@@H]2NC(=O)[C@@H](Cc3ccc(O[C@H]4O[C@H](CO)[C@@H](O[C@H]5O[C@@H]6COC(c7ccccc7)O[C@H]6[C@H](O)[C@@H]5O)[C@H](O)[C@@H]4O)cc3)NC(=O)C(CC3CCCCC3)NC(=O)CNC(=O)[C@H](CO)NC(=O)[C@@H]([C@@H](O)[C@@H]3CN=C(N)N3[C@H]3O[C@H](CO)[C@@H](O)[C@H](O)[C@@H]3O)NC2=O)N1 (stereo not given in full)

MIC (Streptococcus [2]): ≤ 0.12 µg/mL | MIC (Staphylococcus [4]): 1 µg/mL (≈ 0.72 µM) | MIC (Enterococcus [5]): 2 µg/mL (≈ 1.44 µM)
Compound: C[C@@H](c1ccccc1)C1NC(=O)CNC(=O)[C@H](CO)NC(=O)[C@@H]([C@@H](O)[C@@H]2CN=C(N)N2[C@H]2O[C@H](CO)[C@@H](O)[C@H](O)[C@@H]2O)NC(=O)[C@H]([C@@H](O)[C@@H]2CN=C(N)N2)NC(=O)[C@@H](Cc2ccc(O[C@H]3O[C@H](CO)[C@@H](O[C@H]4O[C@@H]5COC(C6CCCCC6)O[C@H]5[C@H](O)[C@@H]4O)[C@H](O)[C@@H]3O)cc2)NC1=O (stereo not given in full)
ED50 (Enterococcus faecalis): 0.19 mg/kg | ED50 (Staphylococcus aureus): 0.07 mg/kg

MIC (Enterococcus [1]): 4 µg/mL (≈ 2.89 µM) | MIC (Staphylococcus [3]): 2 µg/mL (≈ 1.45 µM) | MIC (Streptococcus [6]): ≤ 0.25 µg/mL
Compound: C[C@@H](c1ccccc1)C1NC(=O)CNC(=O)[C@H](CO)NC(=O)[C@@H]([C@@H](O)[C@@H]2CN=C(N)N2[C@H]2O[C@H](CO)[C@@H](O)[C@H](O)[C@@H]2O)NC(=O)[C@H]([C@@H](O)[C@@H]2CN=C(N)N2)NC(=O)[C@@H](Cc2ccc(O[C@H]3O[C@H](CO)[C@@H](O[C@H]4O[C@@H]5COC(c6ccccc6)O[C@H]5[C@H](O)[C@@H]4O)[C@H](O)[C@@H]3O)cc2)NC1=O (stereo not given in full)
ED50 (Enterococcus faecalis): 0.39 mg/kg | ED50 (Staphylococcus aureus): 0.19 mg/kg

MIC (Enterococcus [7]): 2 µg/mL (≈ 1.45 µM) | MIC (Streptococcus [2]): ≤ 0.5 µg/mL | MIC (Staphylococcus [8]): ≤ 1 µg/mL
Compound: CCCCCC1OC[C@H]2O[C@H](O[C@H]3[C@H](O)[C@H](O)[C@@H](Oc4ccc(C[C@H]5NC(=O)C([C@@H](C)c6ccccc6)NC(=O)CNC(=O)[C@H](CO)NC(=O)[C@@H]([C@@H](O)[C@@H]6CN=C(N)N6[C@H]6O[C@H](CO)[C@@H](O)[C@H](O)[C@@H]6O)NC(=O)[C@H]([C@@H](O)[C@@H]6CN=C(N)N6)NC5=O)cc4)O[C@@H]3CO)[C@@H](O)[C@@H](O)[C@@H]2O1 (stereo not given in full)

MIC (Enterococcus [1]): 4 µg/mL (≈ 2.85 µM) | MIC (Streptococcus [9]): ≤ 0.12 µg/mL | MIC (Staphylococcus [10]): 2 µg/mL (≈ 1.43 µM)
Compound: C[C@@H](c1ccccc1)C1NC(=O)CNC(=O)[C@H](CO)NC(=O)[C@@H]([C@@H](O)[C@@H]2CN=C(N)N2[C@H]2O[C@H](CO)[C@@H](O)[C@H](O)[C@@H]2O)NC(=O)[C@H]([C@@H](O)[C@@H]2CN=C(N)N2)NC(=O)[C@@H](Cc2ccc(O[C@H]3O[C@H](CO)[C@@H](O[C@H]4O[C@@H]5COC(CC6CCCCC6)O[C@H]5[C@H](O)[C@@H]4O)[C@H](O)[C@@H]3O)cc2)NC1=O (stereo not given in full)

MIC (Enterococcus [11]): 4 µg/mL (≈ 2.88 µM) | MIC (Streptococcus [9]): ≤ 0.12 µg/mL | MIC (Staphylococcus [10]): 2 µg/mL (≈ 1.44 µM)
Compound: NC1=NC[C@@H]([C@H](O)[C@@H]2NC(=O)[C@@H](Cc3ccc(O[C@H]4O[C@H](CO)[C@@H](O[C@H]5O[C@@H]6COC(Cc7ccccc7)O[C@H]6[C@H](O)[C@@H]5O)[C@H](O)[C@@H]4O)cc3)NC(=O)C(CC3CCCCC3)NC(=O)CNC(=O)[C@H](CO)NC(=O)[C@@H]([C@@H](O)[C@@H]3CN=C(N)N3[C@H]3O[C@H](CO)[C@@H](O)[C@H](O)[C@@H]3O)NC2=O)N1 (stereo not given in full)

MIC (Enterococcus [12]): 1 µg/mL (≈ 0.701 µM) | MIC (Streptococcus [2]): ≤ 0.06 µg/mL | MIC (Staphylococcus [13]): 1 µg/mL (≈ 0.701 µM)
Compound: C[C@@H](c1ccccc1)C1NC(=O)CNC(=O)[C@H](CO)NC(=O)[C@@H]([C@@H](O)[C@@H]2CN=C(N)N2[C@H]2O[C@H](CO)[C@@H](O)[C@H](O)[C@@H]2O)NC(=O)[C@H]([C@@H](O)[C@@H]2CN=C(N)N2)NC(=O)[C@@H](Cc2ccc(O[C@H]3O[C@H](CO)[C@@H](O[C@H]4O[C@@H]5COC6(O[C@H]5[C@H](O)[C@@H]4O)C4CC5CC(C4)CC6C5)[C@H](O)[C@@H]3O)cc2)NC1=O (stereo not given in full)
ED50 (Enterococcus faecalis): 1.8 mg/kg | ED50 (Staphylococcus aureus): 0.04 mg/kg

MIC (Enterococcus [14]): 2 µg/mL (≈ 1.43 µM) | MIC (Streptococcus [15]): ≤ 0.25 µg/mL | MIC (Staphylococcus [4]): 2 µg/mL (≈ 1.43 µM)
Compound: C[C@@H](c1ccccc1)C1NC(=O)CNC(=O)[C@H](CO)NC(=O)[C@@H]([C@@H](O)[C@@H]2CN=C(N)N2[C@H]2O[C@H](CO)[C@@H](O)[C@H](O)[C@@H]2O)NC(=O)[C@H]([C@@H](O)[C@@H]2CN=C(N)N2)NC(=O)[C@@H](Cc2ccc(O[C@H]3O[C@H](CO)[C@@H](O[C@H]4O[C@@H]5COC(Cc6ccccc6)O[C@H]5[C@H](O)[C@@H]4O)[C@H](O)[C@@H]3O)cc2)NC1=O (stereo not given in full)
ED50 (Enterococcus faecalis): 1.04 mg/kg | ED50 (Staphylococcus aureus): 0.23 mg/kg

MIC (Enterococcus [16]): > 128 µg/mL | MIC (Streptococcus [2]): > 32 µg/mL | MIC (Staphylococcus [4]): 128 µg/mL (≈ 98.8 µM)
Compound: C[C@@H](c1ccccc1)C1NC(=O)CNC(=O)[C@H](CO)NC(=O)[C@@H]([C@@H](O)[C@@H]2CN=C(N)N2[C@H]2O[C@H](CO)[C@@H](O)[C@H](O)[C@@H]2O)NC(=O)[C@H]([C@@H](O)[C@@H]2CN=C(N)N2)NC(=O)[C@@H](Cc2ccc(O[C@H]3O[C@H](CO)[C@@H](O[C@H]4O[C@H](CO)[C@@H](O)[C@H](O)[C@@H]4O)[C@H](O)[C@@H]3O)cc2)NC1=O (stereo not given in full)
ED50 (Staphylococcus aureus): 20 mg/kg

MIC (Enterococcus [17]): 8 µg/mL (≈ 5.65 µM) | MIC (Streptococcus [2]): ≤ 0.06 µg/mL | MIC (Staphylococcus [18]): 4 µg/mL (≈ 2.83 µM)
Compound: C[C@@H](c1ccccc1)C1NC(=O)CNC(=O)[C@H](CO)NC(=O)[C@@H]([C@@H](O)[C@@H]2CN=C(N)N2[C@H]2O[C@H](CO)[C@@H](O)[C@H](O)[C@@H]2O)NC(=O)[C@H]([C@@H](O)[C@@H]2CN=C(N)N2)NC(=O)[C@@H](Cc2ccc(O[C@H]3O[C@H](CO)[C@@H](O[C@H]4O[C@@H]5COC6(O[C@H]5[C@H](O)[C@@H]4O)C4CCCC6CCC4)[C@H](O)[C@@H]3O)cc2)NC1=O (stereo not given in full)

MIC (Enterococcus [19]): 0.25 µg/mL (≈ 0.176 µM) | MIC (Streptococcus [2]): ≤ 0.06 µg/mL | MIC (Streptococcus [9]): ≤ 0.12 µg/mL | MIC (Staphylococcus [20]): ≤ 0.12 µg/mL | MIC (Staphylococcus [13]): 1 µg/mL (≈ 0.704 µM) | MIC (Enterococcus [5]): 2 µg/mL (≈ 1.41 µM)
Compound: NC1=NC[C@@H]([C@H](O)[C@@H]2NC(=O)[C@@H](Cc3ccc(O[C@H]4O[C@H](CO)[C@@H](O[C@H]5O[C@@H]6COC7(O[C@H]6[C@H](O)[C@@H]5O)C5CC6CC(C5)CC7C6)[C@H](O)[C@@H]4O)cc3)NC(=O)C(CC3CCCCC3)NC(=O)CNC(=O)[C@H](CO)NC(=O)[C@@H]([C@@H](O)[C@@H]3CN=C(N)N3[C@H]3O[C@H](CO)[C@@H](O)[C@H](O)[C@@H]3O)NC2=O)N1 (stereo not given in full)
ED50 (Enterococcus faecalis): 0.39 mg/kg | ED50 (Staphylococcus aureus): 0.08 mg/kg

MIC (Enterococcus [17]): 8 µg/mL (≈ 5.82 µM) | MIC (Staphylococcus [18]): 4 µg/mL (≈ 2.91 µM) | MIC (Streptococcus [21]): 1 µg/mL (≈ 0.727 µM)
Compound: C[C@@H](c1ccccc1)C1NC(=O)CNC(=O)[C@H](CO)NC(=O)[C@@H]([C@@H](O)[C@@H]2CN=C(N)N2[C@H]2O[C@H](CO)[C@@H](O)[C@H](O)[C@@H]2O)NC(=O)[C@H]([C@@H](O)[C@@H]2CN=C(N)N2)NC(=O)[C@@H](Cc2ccc(O[C@H]3O[C@H](CO)[C@@H](O[C@H]4O[C@@H]5COC6(CCCCC6)O[C@H]5[C@H](O)[C@@H]4O)[C@H](O)[C@@H]3O)cc2)NC1=O (stereo not given in full)

Compound: CN[C@H](CC(C)C)C(=O)N[C@H]1C(=O)N[C@@H](CC(N)=O)C(=O)N[C@H]2C(=O)N[C@H]3C(=O)N[C@H](C(=O)N[C@H](C(=O)O)c4cc(O)cc(O)c4-c4cc3ccc4O)[C@H](O)c3ccc(c(Cl)c3)Oc3cc2cc(c3O[C@@H]2O[C@H](CO)[C@@H](O)[C@H](O)[C@H]2O[C@H]2C[C@](C)(N)[C@H](O)[C@H](C)O2)Oc2ccc(cc2Cl)[C@H]1O [VANCOMYCIN]
MIC (Enterococcus [22]): 128 µg/mL (≈ 88.3 µM) | ED50 (Enterococcus faecalis): > 32 mg/kg | MIC (Staphylococcus [3]): < 2 µg/mL | MIC (Streptococcus [23]): ≤ 0.5 µg/mL | ED50 (Staphylococcus aureus): 1 mg/kg
